Data: ChEMBL document CHEMBL1250506, “Synthesis of novel sulfanilamide-derived 1,2,3-triazoles and their evaluation for antibacterial and antifungal activities” (2010)
Values after ≈ are worked out from the molar mass of the structure shown.

Columns and labels:
Format in all cases: functional
Bacillus subtilis = assay: Antibacterial activity against Bacillus subtilis ATCC 6633 by twofold serial dilution technique
Candida albicans = assay: Antifungal activity against Candida albicans ATCC 76615 by twofold serial dilution technique
In short: (§1)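 Two-fold serial dilution MIC in 96-well microtest plates. Test compounds from DMSO stocks, with fluconazole as reference. MIC read as the first well showing about 80% growth reduction versus the drug-free well.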

Shigella dysenteriae = assay: Antibacterial activity against Shigella dysenteriae by twofold serial dilution technique
In short: (§2)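 MIC by two-fold broth dilution in 96-well plates following NCCLS. Compounds were dissolved in DMSO as stock, then diluted in Mueller-Hinton broth to 512 down to 0.5. Inoculum was bacterial suspension adjusted with sterile saline to 1 ×10⁵ CFU. Plates were incubated 37 °C for 24 h, with a DMSO-supplemented medium control at matching dilutions. Chloramphenicol was the reference.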

Staphylococcus aureus [1] = assay: Antibacterial activity against methicillin-resistant Staphylococcus aureus N315 by twofold serial dilution technique; in short: as §2
[2] = Antibacterial activity against Eberthella typhosa by twofold serial dilution technique
Candida = assay: Antifungal activity against Candida mycoderma by twofold serial dilution technique; in short: as §1
Staphylococcus aureus [3] = assay: Antibacterial activity against Staphylococcus aureus ATCC 25923 by twofold serial dilution technique
Pseudomonas aeruginosa = assay: Antibacterial activity against Pseudomonas aeruginosa by twofold serial dilution technique
Escherichia coli = assay: Antibacterial activity against Escherichia coli JM 109 by twofold serial dilution technique

SMILES	MIC (Bacillus subtilis) [µg/mL]	MIC (Candida albicans) [µg/mL]	MIC (Shigella dysenteriae) [µg/mL]	MIC (Staphylococcus aureus [1]) [µg/mL]	MIC [2] [µg/mL]	MIC (Candida) [µg/mL]	MIC (Staphylococcus aureus [3]) [µg/mL]	MIC (Pseudomonas aeruginosa) [µg/mL]	MIC (Escherichia coli) [µg/mL]
C#CCNS(=O)(=O)c1ccc(N)cc1	> 512	> 512	> 512	> 512	> 512	> 512	> 512	> 512	> 512
CCCCCn1cc(CNS(=O)(=O)c2ccc(N)cc2)nn1	> 512	> 512	512 (≈ 1580 µM)	> 512	512 (≈ 1580 µM)	> 512	> 512	512 (≈ 1580 µM)	> 512
CCCCCCn1cc(CNS(=O)(=O)c2ccc(N)cc2)nn1	256 (≈ 759 µM)	> 512	256 (≈ 759 µM)	512 (≈ 1520 µM)	> 512	> 512	512 (≈ 1520 µM)	256 (≈ 759 µM)	> 512
CCCCCCCCn1cc(CNS(=O)(=O)c2ccc(N)cc2)nn1	256 (≈ 700 µM)	> 512	256 (≈ 700 µM)	512 (≈ 1400 µM)	256 (≈ 700 µM)	512 (≈ 1400 µM)	> 512	128 (≈ 350 µM)	512 (≈ 1400 µM)
CCCCCCCCCCn1cc(CNS(=O)(=O)c2ccc(N)cc2)nn1	64 (≈ 163 µM)	> 512	128 (≈ 325 µM)	512 (≈ 1300 µM)	128 (≈ 325 µM)	> 512	256 (≈ 650 µM)	64 (≈ 163 µM)	512 (≈ 1300 µM)
CCCCCCCCCCCCn1cc(CNS(=O)(=O)c2ccc(N)cc2)nn1	128 (≈ 304 µM)	512 (≈ 1210 µM)	32 (≈ 75.9 µM)	128 (≈ 304 µM)	64 (≈ 152 µM)	256 (≈ 607 µM)	128 (≈ 304 µM)	32 (≈ 75.9 µM)	64 (≈ 152 µM)
CCCCCCCCCCCCCCCCn1cc(CNS(=O)(=O)c2ccc(N)cc2)nn1	256 (≈ 536 µM)	> 512	128 (≈ 268 µM)	512 (≈ 1070 µM)	128 (≈ 268 µM)	> 512	256 (≈ 536 µM)	64 (≈ 134 µM)	256 (≈ 536 µM)
Nc1ccc(S(=O)(=O)NCc2cn(Cc3ccccc3)nn2)cc1	> 512	> 512	512 (≈ 1490 µM)	256 (≈ 745 µM)	512 (≈ 1490 µM)	> 512	512 (≈ 1490 µM)	512 (≈ 1490 µM)	> 512
Cc1cccc(Cn2cc(CNS(=O)(=O)c3ccc(N)cc3)nn2)c1	512 (≈ 1430 µM)	> 512	> 512	> 512	512 (≈ 1430 µM)	> 512	> 512	> 512	> 512
Nc1ccc(S(=O)(=O)NCc2cn(Cc3ccc([N+](=O)[O-])cc3)nn2)cc1	256 (≈ 659 µM)	> 512	> 512	256 (≈ 659 µM)	> 512	> 512	> 512	> 512	> 512
Nc1ccc(S(=O)(=O)NCc2cn(Cc3ccccc3Cl)nn2)cc1	> 512	> 512	512 (≈ 1360 µM)	> 512	> 512	> 512	> 512	512 (≈ 1360 µM)	> 512
Nc1ccc(S(=O)(=O)NCc2cn(Cc3cccc(Cl)c3)nn2)cc1	> 512	> 512	> 512	256 (≈ 678 µM)	256 (≈ 678 µM)	> 512	512 (≈ 1360 µM)	512 (≈ 1360 µM)	> 512
Nc1ccc(S(=O)(=O)NCc2cn(Cc3ccc(Cl)cc3)nn2)cc1	> 512	> 512	> 512	> 512	512 (≈ 1360 µM)	> 512	512 (≈ 1360 µM)	> 512	> 512
Nc1ccc(S(=O)(=O)NCc2cn(Cc3ccc(Cl)cc3Cl)nn2)cc1	128 (≈ 310 µM)	512 (≈ 1240 µM)	32 (≈ 77.6 µM)	128 (≈ 310 µM)	128 (≈ 310 µM)	512 (≈ 1240 µM)	64 (≈ 155 µM)	64 (≈ 155 µM)	128 (≈ 310 µM)
Nc1ccc(S(=O)(=O)NCc2cn(Cc3ccc(F)cc3)nn2)cc1	> 512	> 512	128 (≈ 354 µM)	> 512	256 (≈ 708 µM)	> 512	128 (≈ 354 µM)	128 (≈ 354 µM)	256 (≈ 708 µM)
Nc1ccc(S(=O)(=O)NCc2cn(Cc3ccc(F)cc3F)nn2)cc1	128 (≈ 337 µM)	256 (≈ 675 µM)	16 (≈ 42.2 µM)	128 (≈ 337 µM)	128 (≈ 337 µM)	512 (≈ 1350 µM)	64 (≈ 169 µM)	16 (≈ 42.2 µM)	128 (≈ 337 µM)
O=C(N[C@H](CO)[C@H](O)c1ccc([N+](=O)[O-])cc1)C(Cl)Cl [CHLORAMPHENICOL]	2 (≈ 6.19 µM)	–	4 (≈ 12.4 µM)	2 (≈ 6.19 µM)	2 (≈ 6.19 µM)	–	4 (≈ 12.4 µM)	8 (≈ 24.8 µM)	4 (≈ 12.4 µM)
OC(Cn1cncn1)(Cn1cncn1)c1ccc(F)cc1F [FLUCONAZOLE]	–	0.5 (≈ 1.63 µM)	–	–	–	4 (≈ 13.1 µM)	–	–	–
